Source: publication PMC4972181 (Journal of medicinal chemistry, 2015)
Where two headings read alike, the source gives them in different places.

What was measured:
[1] = system: INSR minigene exon 11 splicing in HeLa cells expressing CUG960; assay type: cell-based, human; settings: for INSR mis-splicing rescue (in words): HeLa cells, CUG960 + INSR minigene
[2] = system: INSR minigene exon 11 splicing in HeLa cells without CUG960; assay: Control splicing experiment, INSR minigene in the absence of transfected CUG960; assay type: cell-based, human; settings: 80 μM; untreated range ~70% to ~80 %
[3] = system: TNNT2 minigene exon 5 splicing in HeLa cells expressing CUG960; assay: HeLa cell DM1 splicing assay, TNNT2 minigene co-transfected with CUG960; assay type: cell-based, human
Atp2a1 exon 22 splicing = assay: HSALR DM1 mouse model, Atp2a1 splicing in quadriceps muscle; assay type: in vivo; settings: HSALR mice, wild type 100 ± 0.2 %, HSALR 28 ± 2 %
Procedure, shortened: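 Homozygous, gender-matched HSALR transgenic mice aged 10–14 wks received the test compound in 5% glucose solution by daily intraperitoneal injection for 7 d. Controls received 5% glucose injections. Mice were killed 1 d after the last dose and quadriceps was taken. RNA was reverse transcribed, PCR-amplified and run on agarose gels read by fluorimager. Inclusion was scored per individual mouse.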

[4] = Toxicity observed in treated HSALR mice; assay type: in vivo, mouse; settings: 10 and 20 mg/kg daily i.p. for 7 d
[5] = system: CUG: MBNL nuclear foci in HeLa cells transfected with CUG960; assay: Fluorescent microscopy of CUG RNA nuclear foci and MBNL1 localization; assay type: cell-based, human; settings: for Effect on ribonuclear foci (in words): 50 μM pentamidine or 80 μM compound 13
[6] = Flow cytometry cell viability assay with propidium iodide in the DM1 cell model; settings: human, HeLa cells, DM1 cell model (transfected)
in vitro = settings: human

N=C(N)c1ccc(OCCCOc2ccccc2)cc1 [Compound 2a]
INSR mis-splicing rescue (in words) [1]: dose-dependent rescue of mis-splicing through 60 μM

N=C(N)c1ccc(OCCCCc2ccccc2)cc1 [Compound 2b]
INSR mis-splicing rescue (in words) [1]: little rescue was observed by 20 μM

N=C(N)c1cccc(OCCCCCCCOc2cccc(C(=N)N)c2)c1 [Compound 4]
Toxicity observed in the cell splicing assay (in words) [1]: very toxic over the range tested | INSR mis-splicing rescue (in words) [1]: almost complete dose-dependent mis-splicing rescue at 25 μM

N=C(N)c1ccc(-c2ccc(-c3ccc(C(=N)N)cc3)o2)cc1 [Compound 13, furamidine]
INSR exon 11 inclusion in the absence of CUG960 [2]: 81± 4% | Toxicity observed in the cell splicing assay (in words) ([1]; HeLa DM1 cell model, qualitative): non-toxic over the range of rescue | Concentration by which full TNNT2 mis-splicing reversal was achieved [3]: ≤ 80 µM | Atp2a1 exon 22 inclusion (Atp2a1 exon 22 splicing; 10 mg/kg daily i.p. 7 days): 64 ± 4% | Atp2a1 exon 22 inclusion (Atp2a1 exon 22 splicing; 20 mg/kg daily i.p. 7 days): 83 ± 4% | Toxicity in mice (in words) [4]: No toxicity was observed over the concentration range tested | Effect on ribonuclear foci (in words) [5]: significant reduction of ribonuclear foci | Reduction of nuclear foci per cell ([5]; 80 μM, vs transfected controls, n = 121, p < 0.05): 89%

N=C(N)c1ccc(OCCCCCCCOc2ccc(C(=N)N)cc2)cc1 [Heptamidine, heptamidine]
IC50 at 18 h [6]: 15 ± 0.46 µM

N=C(N)c1ccc(OCCCCCOc2ccc(C(=N)N)cc2)cc1 [Pentamidine, pentamidine, reference compound]
IC50 at 18 h (in vitro): 64 ± 12 µM | Effect on ribonuclear foci (in words) [5]: significant reduction of ribonuclear foci
